According to PMC7032195 (Asian Journal of Pharmaceutical Sciences, 2018):
Where two headings read alike, the source gives them in different places.

Assays:
[1] = Pharmacokinetics after intravenous injection in rats; format: in vivo, Sprague-Dawley rats; conditions: i.v., 10 mg/kg
Outline: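 Male Sprague-Dawley rats (~200 g), n = 3, received ethanol solutions or co-loaded mPEG-PDLA micelles i.v. at 10 mg/kg. Orbital plexus blood was drawn into heparin tubes at 0.083–12 h. Plasma was separated at 5000 rpm for 10 min and stored at −20 °C. Carbamazepine was the internal standard, with methyl tert-butyl ether extraction. UV detection was at 228 or 306 nm. Parameters are mean ± SD.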

MCF-7 cells = assay: MTT assay of DTX, RES and their combinations at different mass ratios; format: cell-based; conditions: Homo sapiens
Outline: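 MCF-7 cells seeded at 6000 cells/well 12 h before dosing, then exposed to each test compound alone (0–50.0 or 0–100.0 µg/ml) or as 1:1 combinations (2.5+2.5 to 50+50 µg/ml); DMEM vehicle control. After two days, OD read at 490 nm. Six replicate wells per condition, at least three independent repeats. Combination index calculated for 2:1, 1:1 and 1:2 mass ratios.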

[2] = MCF7, read-out: IC50 in MCF-7 cells

Row | Structure (SMILES) | V ([1]; analyte DTX) [L/kg] | IC50 (MCF-7 cells; MCF7, read-out: IC50 (µg/ml) DTX) [µg/mL] | IC50 (MCF-7 cells; [2]) [µg/mL] | V ([1]; analyte RES) [L/kg] | IC50 (MCF-7 cells; MCF7, read-out: IC50 (µg/ml) RES) [µg/mL]
1 | CC(=O)O[C@@]12CO[C@@H]1C[C@H](O)[C@@]1(C)C(=O)[C@H](O)C3=C(C)[C@@H](OC(=O)[C@H](O)[C@@H](NC(=O)OC(C)(C)C)c4ccccc4)C[C@@](O)([C@@H](OC(=O)c4ccccc4)[C@H]21)C3(C)C [DTX, docetaxel] | 3.79 ± 0.83 | 10.4 ± 0.43 | 10.4 | – | –
2 | Oc1ccc(/C=C/c2cc(O)cc(O)c2)cc1 [RES, resveratrol] | – | – | 23 | 3.45 ± 2.93 | 23 ± 0.54
